# According to ChEMBL document CHEMBL3526045, “Conclusive identification of the oxybutynin-hydrolyzing enzyme in human liver” (Drug Metab Dispos, 2012):
# T1: Cocaine esterase (Homo sapiens, UniProt O00748)
# T1 sequence (O00748 whole entry): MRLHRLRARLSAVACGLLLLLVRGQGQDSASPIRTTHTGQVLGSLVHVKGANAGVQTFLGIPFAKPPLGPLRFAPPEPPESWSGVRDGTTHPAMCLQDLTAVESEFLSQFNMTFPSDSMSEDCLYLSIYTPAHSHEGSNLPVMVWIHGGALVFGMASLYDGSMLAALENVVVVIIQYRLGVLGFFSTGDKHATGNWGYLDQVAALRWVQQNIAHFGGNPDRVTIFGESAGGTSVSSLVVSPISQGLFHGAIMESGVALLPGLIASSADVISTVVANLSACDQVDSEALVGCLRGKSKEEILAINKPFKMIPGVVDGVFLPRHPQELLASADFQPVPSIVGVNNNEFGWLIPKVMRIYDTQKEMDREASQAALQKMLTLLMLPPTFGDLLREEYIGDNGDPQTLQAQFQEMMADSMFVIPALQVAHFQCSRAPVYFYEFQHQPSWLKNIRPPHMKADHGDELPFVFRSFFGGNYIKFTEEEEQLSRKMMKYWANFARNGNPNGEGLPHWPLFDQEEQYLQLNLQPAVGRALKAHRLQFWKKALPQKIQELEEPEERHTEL
# B1: Cocaine esterase (Homo sapiens) (protein)
# chain: T1 sequence (O00748 whole entry)
# What was measured:
# [1] = target: T1, Cocaine esterase; assay: Activity of human recombinant CES2 expressed in baculovirus-infected High Five insect cells assessed as 5 uM CES2 inhibitor loperamide-mediated inhibition of enzyme-mediated 2-cyclohexyl-2-phenylglycolic acid formation at 10 uM for 30 mins by HPLC analysis; conditions: 0.5 h
# [2] = test system: Liver microsome; assay: Drug metabolism in human liver microsomes assessed as 2-cyclohexyl-2-phenylglycolic acid formation by Michaelis-Menten equation; type: ADME
# How it was run: (§1)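 Oxybutynin (2.5–250 μM) incubated 15 min at 37 °C in 0.05 mol/L Tris-HCl pH 7.6 after 5 min pre-incubation. Final protein: liver microsomes 0.05, liver cytosol 0.1, recombinant CES1 microsomes 0.05 mg/mL. Stopped with acetonitrile/1% formic acid plus internal standard; CPGA quantified by LC-MS/MS in negative MRM mode; duplicates. Km, Vmax from Michaelis-Menten fit; CLint = Vmax/Km.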
# [3] = target: T1, Cocaine esterase; assay: Activity of human recombinant CES2 expressed in baculovirus-infected High Five insect cells assessed as 5 uM CES1 inhibitor clopidogrel-mediated inhibition of enzyme-mediated 2-cyclohexyl-2-phenylglycolic acid formation at 10 uM for 30 mins by HPLC analysis; conditions: 0.5 h
# [4] = Activity of human recombinant CES1b/CES1A1 expressed in baculovirus-infected High Five insect cells assessed as enzyme-mediated 2-cyclohexyl-2-phenylglycolic acid formation by Michaelis-Menten equation; type: ADME; how it was run: as §1
# [5] = target: T1, Cocaine esterase; assay: Activity of human recombinant CES2 expressed in baculovirus-infected High Five insect cells assessed as 50 uM CES1 inhibitor clopidogrel-mediated inhibition of enzyme-mediated 2-cyclohexyl-2-phenylglycolic acid formation at 10 uM for 30 mins by HPLC analysis; conditions: 0.5 h
# [6] = Activity of human recombinant CES1b/CES1A1 expressed in baculovirus-infected High Five insect cells assessed as intrinsic clearance for enzyme-mediated 2-cyclohexyl-2-phenylglycolic acid formation per mg of protein by Michaelis-Menten equation; type: ADME; how it was run: as §1
# [7] = Drug metabolism in human liver microsomes; type: ADME
# [8] = test system: Liver microsome; assay: Intrinsic clearance in human liver microsomes assessed as 2-cyclohexyl-2-phenylglycolic acid formation per mg of protein by Michaelis-Menten equation; type: ADME; how it was run: as §1
# [9] = Drug metabolism in human liver cytosol; type: ADME, tissue-based
# [10] = target: T1, Cocaine esterase; assay: Activity of human recombinant CES2 expressed in baculovirus-infected High Five insect cells assessed as enzyme-mediated 2-cyclohexyl-2-phenylglycolic acid formation per mg of protein by Michaelis-Menten equation; type: ADME
# [11] = test system: Liver cytosol; assay: Intrinsic clearance in human liver cytosol assessed as 2-cyclohexyl-2-phenylglycolic acid formation per mg of protein by Michaelis-Menten equation; type: ADME, tissue-based; how it was run: as §1
# [12] = target: T1, Cocaine esterase; assay: Activity of human recombinant CES2 expressed in baculovirus-infected High Five insect cells assessed as 30 to 300 uM CES1 inhibitor procainamide-mediated inhibition of enzyme-mediated 2-cyclohexyl-2-phenylglycolic acid formation at 10 uM for 30 mins by HPLC analysis; conditions: 0.5 h
# [13] = test system: Liver cytosol; assay: Drug metabolism in human liver cytosol assessed as 2-cyclohexyl-2-phenylglycolic acid formation per mg of protein by Michaelis-Menten equation; type: ADME, tissue-based; how it was run: as §1
# [14] = test system: Liver microsome; assay: Drug metabolism in human liver microsomes assessed as 2-cyclohexyl-2-phenylglycolic acid formation per mg of protein by Michaelis-Menten equation; type: ADME; how it was run: as §1
# [15] = target: T1, Cocaine esterase; assay: Activity of human recombinant CES2 expressed in baculovirus-infected High Five insect cells assessed as intrinsic clearance for enzyme-mediated 2-cyclohexyl-2-phenylglycolic acid formation per mg of protein by Michaelis-Menten equation; type: ADME
# [16] = test system: Liver cytosol; assay: Drug metabolism in human liver cytosol assessed as 2-cyclohexyl-2-phenylglycolic acid formation by Michaelis-Menten equation; type: ADME, tissue-based; how it was run: as §1
# [17] = Activity of human recombinant CES1b/CES1A1 expressed in baculovirus-infected High Five insect cells assessed as enzyme-mediated 2-cyclohexyl-2-phenylglycolic acid formation per mg of protein by Michaelis-Menten equation; type: ADME; how it was run: as §1
# [18] = target: T1, Cocaine esterase; assay: Activity of human recombinant CES2 expressed in baculovirus-infected High Five insect cells assessed as enzyme-mediated compound formation formation treated with oxybutynin at 10 uM for 30 mins by HPLC analysis in presence of 10 uM CES1 inhibitor NDGA; type: ADME; conditions: 0.5 h
# How it was run: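 Oxybutynin (10 μM) hydrolysis to CPGA by recombinant CES2-expressing microsomes at 0.1 mg/mL final protein, in 0.05 mol/L Tris-HCl pH 7.6 at 37 °C. Inhibitor was added before a 5 min preincubation, with at most 0.2% final DMSO. Substrate addition started the reaction, which ran 30 min. It was stopped with ACN/1% formic acid plus internal standard. CPGA was quantified by LC-MS/MS in negative MRM mode, as relative activity versus control, in duplicate.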
# [19] = substrate: CCN(CC)CC#CCOC(=O)C(O)(c1ccccc1)C1CCCCC1; assay: Activity of human CES2; type: ADME
# [20] = substrate: CCN(CC)CC#CCOC(=O)C(O)(c1ccccc1)C1CCCCC1; assay: Activity of human recombinant CES2 expressed in baculovirus-infected High Five insect cells assessed as enzyme-mediated 2-cyclohexyl-2-phenylglycolic acid formation by Michaelis-Menten equation; type: ADME
molecule,measurement,setting,value
CCN(CC)CC#CCOC(=O)C(O)(c1ccccc1)C1CCCCC1.Cl (stereo unspecified) [OXYBUTYNIN CHLORIDE],inhibition (INH),[1],58%
same,Km,[2],22 µM
same,inhibition (INH),[3],< 11%
same,Km,[4],17 µM
same,inhibition (INH),[5],53%
same,clearance,[6],18 µL/min/mg
same,Km,[7],22 µM
same,CLint,[8],5.9 µL/min/mg
same,Km,[9],13 µM
same,Vmax,[10],32 pmol/min
same,CLint,[11],8.2 µL/min/mg
same,inhibition (INH),[12],< 14%
same,Vmax,[13],110 pmol/min
same,Vmax,[14],130 pmol/min
same,clearance,[15],0.51 µL/min/mg
same,Km,[16],13 µM
same,Vmax,[17],310 pmol/min
O=C(O)C(O)(c1ccccc1)C1CCCCC1 (stereo unspecified),Drug metabolism,[18],metabolite_detected
B1,Km,[19],1100 µM
same,Vmax,[19],0.36 µmol/min/mg
same,Km,[20],62 µM
